# Laboratory results taken from ChEMBL document CHEMBL2150855, “Tocotrienamines and tocopheramines: reactions with radicals and metal ions” (Bioorg Med Chem, 2011).
# Calls of active or inactive are those of the source. The rule behind the calls is not given here.
# Columns and labels:
# Format in all cases: functional
# [1] = Antioxidant activity assessed as ferric ion reducing power by FRAP method
# Method in brief: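 FRAP assay adapted for lipophilic antioxidants: Fe3+–TPTZ complex reduction in 300 mM acetate buffer, pH 3.6, at a 1:500 molar ratio of test compound to ferric ions. Data are mean ± SD of three series run in triplicate, with Student–Newman–Keuls post-hoc ANOVA (p<0.05).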
# [2] = Antioxidant activity assessed as ABTS+ free radical scavenging activity by TEAC assay
# Method in brief: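 TEAC assay measures reduction of the ABTS radical cation, with results expressed as Trolox equivalents. Data are mean ± SD of three series run in triplicate, with Student–Newman–Keuls post-hoc ANOVA (p<0.05).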
# [3] = test system: Radical scavenging activity; experiment: Antioxidant activity assessed as DPPH free radical scavenging activity
# [4] = Antioxidant activity assessed as nitration product at 1:1 compound to phenol concentration
# Method in brief: (§1)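 FeCl3 used as oxidant at 10:1 and 100:1 molar ratios to test compound, with phenolic substrate at 1:1 to compound (FeCl3/compound/phenolic 10:1:1 or 100:1:1), in 50:50 v/v H2O/EtOH. Percent conversion to nitration product determined. Means of triplicate experiments.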
# [5] = Antioxidant activity assessed as reduction in copper-mediated ascorbic acid oxidation preincubated for 10 mins measured for every 2 mins upto 2 hrs by UV spectrophotometry
# Method in brief: (§2)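 Test compound suspension combined with Chelex-treated water containing 2 µM Cu+. Plate pre-incubated 10 min at 37 °C, then ascorbate added (from a 2 mM stock, pH 7) to a starting 200 µM. A265 read every 2 min for 2 h at 37 °C to obtain the initial depletion rate. Ethanol vehicle served as baseline and DTPA as chelator control. Triplicate.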
# [6] = Antioxidant activity assessed as reduction in copper-mediated ascorbic acid oxidation at 100 uM preincubated for 10 mins measured for every 2 mins upto 2 hrs by UV spectrophotometrya; parameters: scale not given: the % may be the effect or the level left; method in brief: as §2
# [7] = Antioxidant activity assessed as formation of DPPH breakdown product at 0.5 mM incubated for 20 mins by HPLC
# Method in brief: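 Aerobic DPPH (0.5 mM) mixed with test compound (0.5 mM) and incubated 20 min at room temperature. Reaction products analysed by HPLC, taking the peak area of the product eluting at 4 min. Mean ± SD of five experiments.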
# [8] = test system: Radical scavenging activity; experiment: Antioxidant activity assessed as rate constant for DPPH free radical scavenging activity by stopped flow spectroscopy
# Method in brief: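 Stopped-flow rapid mixing with diode-array photometer detection. Antioxidant stocks (ca. 2 mM) and DPPH (200 µM) prepared in ethanol; DPPH (200 µM) in acetonitrile also used. Starting antioxidant concentration after mixing is half the stock. Second-order rate constant derived from the kinetics.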
# [9] = Antioxidant activity assessed as nitration product at 1:1 compound to salicylic acid concentration; method in brief: as §1
# [10] = Antioxidant activity assessed as nitration product using HOC6H3(Me)2-(2,6) as substrate at FeCl3 to compound to phenol concentration 100:1:1; method in brief: as §1
# [11] = Antioxidant activity assessed as nitration product using HOC6H3(Me)2-(2,6) as substrate at FeCl3 to compound to phenol concentration 10:1:1; method in brief: as §1
# [12] = Antioxidant activity assessed as nitration product using HOC6H3(t-Bu)2-(2,6) as substrate at FeCl3 to compound to phenol concentration 100:1:1; method in brief: as §1
# [13] = Antioxidant activity assessed as nitration product using PhOH as substrate at FeCl3 to compound to phenol concentration 100:1:1; method in brief: as §1
# [14] = Antioxidant activity assessed as nitration product using MeOC6H3(Me)2-(2,6) as substrate at FeCl3 to compound to phenol concentration 100:1:1; method in brief: as §1
# [15] = Antioxidant activity assessed as nitration product using PhOMe as substrate at FeCl3 to compound to phenol concentration 10:1:1; method in brief: as §1
# [16] = Antioxidant activity assessed as nitration product using PhOH as substrate at FeCl3 to compound to phenol concentration 10:1:1; method in brief: as §1
# [17] = Antioxidant activity assessed as nitration product using HOC6H3(t-Bu)2-(2,6) as substrate at FeCl3 to compound to phenol concentration 10:1:1; method in brief: as §1
# [18] = Antioxidant activity assessed as nitration product using PhOMe as substrate at FeCl3 to compound to phenol concentration 100:1:1; method in brief: as §1
# [19] = Antioxidant activity assessed as nitration product using MeOC6H3(Me)2-(2,6) as substrate at FeCl3 to compound to phenol concentration 10:1:1; method in brief: as §1
SMILES,Activity [1],Activity [2],Activity [3],also measured
CC(C)=CCC/C(C)=C/CC/C(C)=C/CC[C@]1(C)CCc2cc(N)cc(C)c2O1,Active,Active,Active,–
Cc1c(O)cc2c(c1C)OC(C)(CCC(=O)O)CC2 (racemic),Active,Active,Active,–
CC(C)=CCC/C(C)=C/CC/C(C)=C/CC[C@]1(C)CCc2cc(O)c(C)c(C)c2O1,Active,Active,Active,–
Cc1c(O)cc2c(c1C)O[C@](C)(CCC[C@H](C)CCC[C@H](C)CCCC(C)C)CC2,Active,Active,Active,Activity [4]: 13%
Cc1c(O)cc2c(c1C)OC(C)(C)CC2,–,–,–,Activity [4]: 3%
Cc1c(N)cc2c(c1C)O[C@](C)(CCC[C@H](C)CCC[C@H](C)CCCC(C)C)CC2,Active,Active,Active,Activity [5]: Dose-dependent effect; Activity [6]: 35%
Cc1c(C)c2c(c(C)c1O)CC[C@@](C)(CCC[C@H](C)CCC[C@H](C)CCCC(C)C)O2,Active,Active,Active,Activity [7]: inactive; Activity [8]: 280 L/mol/s
Cc1cc(N)cc2c1O[C@](C)(CCC[C@H](C)CCC[C@H](C)CCCC(C)C)CC2,Active,Active,Active,Activity [5]: Dose-dependent effect; Activity [6]: 44.7%
Cc1c(C)c2c(c(C)c1O)CCC(C)(CCC(=O)O)O2 (racemic),Active,Active,Active,–
Cc1cc(O)cc2c1OC(C)(CCC(=O)O)CC2 (racemic),Active,Active,Active,–
CC(C)=CCC/C(C)=C/CC/C(C)=C/CC[C@]1(C)CCc2cc(N)c(C)c(C)c2O1,Active,Active,Active,–
CC(C)=CCC/C(C)=C/CC/C(C)=C/CC[C@]1(C)CCc2c(C)c(N)c(C)c(C)c2O1,Active,Active,Active,–
Cc1cc(O)cc2c1O[C@](C)(CCC[C@H](C)CCC[C@H](C)CCCC(C)C)CC2,Active,Active,Active,–
CC(C)=CCC/C(C)=C/CC/C(C)=C/CC[C@]1(C)CCc2c(C)c(O)c(C)c(C)c2O1,Active,Active,Active,–
Cc1c(C)c2c(c(C)c1N)CC[C@@](C)(CCC[C@H](C)CCC[C@H](C)CCCC(C)C)O2,Active,Active,Active,Activity [9]: 8%; Activity [10]: 9%; Activity [11]: 4%; Activity [7]: Active; Activity [12]: 0.4%; Activity [13]: 26%; Activity [14]: inactive; Activity [8]: 4290 L/mol/s; Activity [15]: 0%; Activity [16]: 12%; Activity [17]: 0.2%; Activity [5]: Dose-dependent effect; Activity [18]: 2%; Activity [6]: 19.5%; Activity [19]: 0%
Cc1c(C)c2c(c(C)c1O)CC[C@@](C)(CCCC(C)CCCC(C)CCCC(C)C(=O)O)O2 (mixture of isomers),Active,Active,Active,–
CC(C)=CCC/C(C)=C/CC/C(C)=C/CC[C@]1(C)CCc2cc(O)cc(C)c2O1,Active,Active,Active,–
